Assay outcomes (PubChem)
NPY Y2 blocker – antagonists of human neuropeptide Y receptor Y2 | P49146 | NPY-Y2 expressing cells, antagonist mode | inhibition, % at 2.7 µM | hit rate 0.99% among 140,000 | AID 793; in the data active means inhibition above about 17%;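 further: 0% = vehicle with agonist challenge and 100% = reference antagonist with challenge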
NPY1 pot ag – human NPY-Y1 potentiation or agonism, primary screen | NPY-Y1 expressing cells, potentiator/agonist activation | activation, % at 3.6 µM | hit rate 0.37% among 220,000 | P25929; in the data active means activation above about 33%, passing the limit was not always enough;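 further: cells stimulated with NPY at EC10 then isoproterenol at EC100; 0% = low agonist plus stimulus and 100% = saturating agonist plus stimulus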
Target sequence (P25929 whole entry, looked up): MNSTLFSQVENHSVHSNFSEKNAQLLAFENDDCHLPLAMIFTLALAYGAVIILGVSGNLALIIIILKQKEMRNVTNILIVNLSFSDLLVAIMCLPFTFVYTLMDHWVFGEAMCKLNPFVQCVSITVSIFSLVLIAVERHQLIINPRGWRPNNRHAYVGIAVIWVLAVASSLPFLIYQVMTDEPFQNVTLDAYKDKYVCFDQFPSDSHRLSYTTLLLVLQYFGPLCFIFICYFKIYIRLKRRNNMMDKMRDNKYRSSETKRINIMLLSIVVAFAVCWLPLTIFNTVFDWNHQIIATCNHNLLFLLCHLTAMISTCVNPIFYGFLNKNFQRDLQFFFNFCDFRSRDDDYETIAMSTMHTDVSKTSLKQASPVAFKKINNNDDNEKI
NPY-Y1 antag – blocks the human neuropeptide Y Y1 receptor. P25929. HEK293-CNG Y1 cells, membrane potential fluorescence; NPY at EC95, then isoproterenol. hit rate 1% among 200,000. inhibition, % at 3.6 µM;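 active means inhibition above the campaign mean inhibition of all tested compounds plus 3 SD, cut at about 20% in these data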;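 further: 0% = DMSO wells given NPY plus isoproterenol and 100% = isoproterenol alone without NPY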
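Benchmarks – high control isoproterenol alone, low control NPY with isoproterenol · Material – HEK293 Y1/CNG channel cell line · Times – dye 3 h, compound 60 min room temperature, stimulation 45 min · Probe or stimulus – NPY (25 nM), isoproterenol (1 µM), Ro 20-1724 (25 µM) · Evaluation – % inhibition of NPY effect · Signal – fluorescence, membrane potential probe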
NPY2 pot ag – human NPY-Y2 potentiation or agonism, primary screen; cells expressing NPY-Y2, potentiator/agonist read-out; P49146; activation, % at 3.6 µM; hit rate 0.45% among 220,000; in the data active means activation above about 27%;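 further: cells stimulated with NPY near EC25 plus isoproterenol at EC100; 0% = vehicle plus submaximal agonist and 100% = vehicle plus saturating agonist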
The depositor's hits bear a star. Only some compounds are listed: those with a hit (about 1.8% of all), similar ones and a draw of the others.

Screening CCc1sc(NC(=O)C(C)C)nc1-c1ccccc1 returned NPY1 pot ag -17.5, NPY-Y1 antag -1.4 and NPY2 pot ag -5.9.
Screening COC(=O)CNC(c1ccccc1)c1cc(Cl)ccc1NC(=O)c1cccc(Cl)c1 (centres undefined) returned NPY Y2 blocker 27.6*, NPY1 pot ag -33.5, NPY-Y1 antag 33.9* and NPY2 pot ag -23.6.
For Cc1cc(C(=O)COC(=O)c2ccccc2O)c(C)n1Cc1cccs1 the results were NPY Y2 blocker 13.2, NPY1 pot ag -6.0, NPY-Y1 antag 12.0 and NPY2 pot ag -7.1.
For CCOC(=O)c1sc(NC(=O)CSc2nnc(C)s2)c(C(=O)OCC)c1C the results were NPY Y2 blocker 2.0, NPY1 pot ag 1.0, NPY-Y1 antag 2.9 and NPY2 pot ag -0.6.
`Cc1cc(C(=O)CN2CCCC2)c(C)n1-c1ccc(Cl)cc1` gave NPY1 pot ag -3.4, NPY-Y1 antag 20.9* and NPY2 pot ag -2.3.
For CCCCc1nc2ccccc2c(NC(=O)CNC(C)(C)C)c1CCC the results were NPY Y2 blocker -0.5, NPY1 pot ag -8.6, NPY-Y1 antag 4.3 and NPY2 pot ag 1.5.
Cc1c(Cc2c(Cl)cccc2Cl)c(=O)ccn1C(C)c1ccccc1 (centres undefined) was read as NPY Y2 blocker 21.9*, NPY1 pot ag -4.8, NPY-Y1 antag 20.1 and NPY2 pot ag 2.4.
`Cn1cnnc1SCC(=O)Nc1ccc(Cl)cn1` gave NPY1 pot ag 73.5*, NPY-Y1 antag -12.3 and NPY2 pot ag 70.9*.
`CCn1c(SCC(=O)NCc2ccccc2)nc2nc3c(cc2c1=O)CCCC3` gave NPY1 pot ag -0.4, NPY-Y1 antag 2.4 and NPY2 pot ag -13.5.
For CCn1c(SCC(=O)N2CCN(c3cccc(Cl)c3)CC2)nc2ccccc2c1=O the results were NPY Y2 blocker 23.9*, NPY1 pot ag -34.7, NPY-Y1 antag 23.9* and NPY2 pot ag -8.9.
S=c1nc(SCc2ccccc2)[nH]c2ccccc12 was read as NPY1 pot ag -16.9, NPY-Y1 antag 10.6 and NPY2 pot ag -10.4.
For C/C(Cn1nnc([N+](=O)[O-])n1)=N\NC(=O)c1ccccc1O the results were NPY1 pot ag -42.6 and NPY2 pot ag -19.2.
COC(=O)CN1C(=S)N(Cc2ccccc2)C(=O)C1CC(=O)Nc1ccc(Br)cc1 (centres undefined) was read as NPY Y2 blocker -7.3, NPY1 pot ag 44.2*, NPY-Y1 antag -11.9 and NPY2 pot ag 34.6*.
COc1cc(CO)ccc1Oc1nc2ccccc2n2cnnc12 was read as NPY1 pot ag 10.6 and NPY2 pot ag 14.4.
`Cc1cc(Oc2ccc3ccccc3c2)nc(SCC(=O)c2ccccc2)n1` gave NPY Y2 blocker 40.8*, NPY1 pot ag -113.8, NPY-Y1 antag 49.8* and NPY2 pot ag -17.3.
CCCC(c1nnnn1C(C)(C)C)N1CCN(c2ccccc2)CC1 (centres undefined) was read as NPY1 pot ag 15.4, NPY-Y1 antag 21.1* and NPY2 pot ag -1.4.
For CC1CC(C)CN(c2ncc3c(n2)CC(c2ccccc2)CC3=O)C1 (centres undefined) the results were NPY Y2 blocker 23.7*, NPY1 pot ag -14.4, NPY-Y1 antag 30.8* and NPY2 pot ag -10.5.
CC(C)OC(=O)/C(=C\c1ccc2c(c1)c1ccccc1n2C)NC(=O)c1ccccc1 was read as NPY Y2 blocker 5.8, NPY1 pot ag -46.7, NPY-Y1 antag 23.3* and NPY2 pot ag -30.1.
`Cc1ccccc1Cn1c(=N)n(CC(O)c2ccco2)c2ccccc21` (centres undefined) gave NPY Y2 blocker 22.8*, NPY1 pot ag -21.3, NPY-Y1 antag 25.4* and NPY2 pot ag -7.3.
For CCO[C@@H]1OC(C(=O)N2CCOCC2)=C[C@H](c2ccccc2)[C@H]1CCCO the results were NPY1 pot ag 1.5, NPY-Y1 antag 4.3 and NPY2 pot ag 2.8.
Cc1ccc(-n2nnnc2SCC(=O)Nc2sccc2C#N)cc1 was read as NPY Y2 blocker 6.1, NPY1 pot ag -19.8, NPY-Y1 antag 3.1 and NPY2 pot ag -2.8.
Screening CC(=O)c1sc(NC(=O)c2cc3c(C)nn(-c4ccccc4)c3s2)nc1C returned NPY Y2 blocker 2.8, NPY1 pot ag 2.4, NPY-Y1 antag -1.1 and NPY2 pot ag -11.4.
Screening CCOc1ccc(NC2c3ccccc3C(=O)N2Cc2ccc3c(c2)OCO3)cc1 (centres undefined) returned NPY Y2 blocker 2.3, NPY1 pot ag -3.6, NPY-Y1 antag -2.8 and NPY2 pot ag 6.4.
CC1CCCc2sc3nc(NCc4ccco4)n4ncnc4c3c21 (centres undefined) was read as NPY Y2 blocker 27.6*, NPY1 pot ag -24.5, NPY-Y1 antag 39.1* and NPY2 pot ag -38.0.
